Data from ChEMBL document CHEMBL4043176, “Synthesis of 3-[4-(dimethylamino)phenyl]alkyl-2-oxindole derivatives and their effects on neuronal cell death” (Bioorg Med Chem Lett, 2017).
Activity calls are given as the source filed them. No cut-off for these calls is given here.

Tests used:
HT-22 [1] = assay: Cytotoxicity against mouse HT22 cells up to 100 uM after 24 hrs by LDH-release assay; format: cell-based; settings: ht-22, 24 h
In short: (§1)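 HT22 cells exposed to compound alone, without glutamate (cytotoxicity tested up to 100 µM). Cell injury is read as lactate dehydrogenase released into the culture medium, measured with a cytotoxicity detection kit. LDH from control cultures is set at 100%.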

HT-22 [2] = assay: Neuroprotective activity against glutamate-induced neuronal cell death in mouse HT22 cells at 25 to 50 uM after 24 hrs by LDH-release assay relative to control; format: functional
In short: (§2)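 HT22 cells exposed to 10 mM glutamate together with compound at 25 or 50 µM for 24 h. Cell death read as LDH released into the culture medium (cytotoxicity detection kit). Control is LDH release from cells incubated without glutamate, set at 100%.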

HT-22 [3] = assay: Neuroprotective activity against glutamate-induced neuronal cell death in mouse HT22 cells after 24 hrs by LDH-release assay; format: functional, cell-based; settings: HT-22, 24 h
In short: (§3)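 HT22 cells co-incubated 24 h with 10 mM glutamate plus compound at 0, 1.0, 2.5, 5.0, 10 or 25 µM. Cell death is read as LDH released into the medium. Control-culture LDH is set at 100%. IC50 values were estimated from this low-dose series; for some compounds, approximate IC50s were corrected by subtracting suppression of basal, glutamate-independent death.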

HT-22 [4] = assay: Neuroprotective activity against glutamate-induced neuronal cell death in mouse HT22 cells at 1 to 25 uM after 24 hrs by LDH-release assay relative to control; format: functional, cell-based; in short: as §3
HT-22 [5] = assay: Neuroprotective activity against glutamate-induced neuronal cell death in mouse HT22 cells at 2.5 to 10 uM after 24 hrs by LDH-release assay relative to control; format: functional, cell-based; in short: as §3
HT-22 [6] = assay: Cytotoxicity against mouse HT22 cells after 24 hrs in absence of glutamate by LDH-release assay relative to control; format: ADME, cell-based; settings: ht-22, 24 h; in short: as §1
HT-22 [7] = assay: Neuroprotective activity against glutamate-induced neuronal cell death in mouse HT22 cells at 2.5 to 5 uM after 24 hrs by LDH-release assay relative to control; format: functional, cell-based; in short: as §3
HT-22 [8] = assay: Neuroprotective activity against glutamate-induced neuronal cell death in mouse HT22 cells at 50 uM after 24 hrs by LDH-release assay relative to control; format: functional, cell-based
In short: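 HT22 cells treated 24 h with 10 mM glutamate and compound at 0, 25 or 50 µM. Cell death is read as lactate dehydrogenase released into the culture medium, measured with a cytotoxicity detection kit. LDH of control cultures is set at 100%.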

HT-22 [9] = assay: Neuroprotective activity against glutamate-induced neuronal cell death in mouse HT22 cells at 25 uM after 24 hrs by LDH-release assay relative to control; format: functional; in short: as §2
HT-22 [10] = assay: Neuroprotective activity against glutamate-induced neuronal cell death in mouse HT22 cells at 1 to 10 uM after 24 hrs by LDH-release assay relative to control; format: functional, cell-based; in short: as §3

## CN(C)CCCCCCCC1(C)C(=O)Nc2ccccc21 (centres undefined)
HT-22 [1]
  Activity: Non-Toxic
HT-22 [2]
  Activity: inactive

## CN(C)c1ccc(CCCC2C(=O)Nc3ccc(C(F)(F)F)cc32)cc1 (centres undefined)
HT-22 [1]
  Activity: Non-Toxic

## COc1ccc2c(c1)C1(CCN(c3ccccc3)CC1)C(=O)N2
HT-22 [1]
  Activity: Non-Toxic
HT-22 [2]
  Activity: inactive

## COc1ccc2c(c1)C(C)(CCCc1ccc(N(C)C)cc1)C(=O)N2CC(=O)N(C)C (centres undefined)
HT-22 [1]
  Activity: Non-Toxic

## COCCOc1ccc2c(c1)C(C)(CCCc1ccc(N(C)C)cc1)C(=O)N2 (centres undefined)
HT-22 [1]
  Activity: Non-Toxic

## COc1ccc(N2C(=O)C(C)(CCCc3ccc(N(C)C)cc3)c3ccccc32)cc1 (centres undefined)
HT-22 [1]
  Activity: Non-Toxic

## CN(C)c1ccc(CC2C(=O)Nc3ccccc32)cc1 (racemic)
HT-22 [1]
  Activity: Non-Toxic
HT-22 [3]
  IC50: 7.1 µM
HT-22 [2]
  Activity: Active
HT-22 [4]
  Activity: Active

## CN(C)c1ccc(CCCC2C(=O)Nc3ccccc32)cc1 (racemic)
HT-22 [1]
  Activity: Non-Toxic
HT-22 [3]
  IC50: 5.5 µM
HT-22 [2]
  Activity: Active
HT-22 [5]
  Activity: Active

## CN(Cc1ccccc1)c1ccc(CCCC2(C)C(=O)Nc3ccccc32)cc1 (racemic)
HT-22 [1]
  Activity: Non-Toxic
HT-22 [2]
  Activity: Active

## CN(C)c1ccc(CCCCC2C(=O)Nc3ccccc32)cc1 (racemic)
HT-22 [1]
  Activity: Non-Toxic
HT-22 [2]
  Activity: Active

## COc1ccc2c(c1)C(C)(CCCc1ccc(N(C)C)cc1)C(=O)N2 (racemic) [listing 1 of 2 here]
HT-22 [1]
  Activity: Non-Toxic

## COc1ccc2c(c1)C(C)(CCOc1ccc(N(C)C)cc1)C(=O)N2 (racemic)
HT-22 [1]
  Activity: Non-Toxic
HT-22 [2]
  Activity: Active

## COc1ccc2c(c1)C(C)(CCCc1ccc(N(C)C)cc1)C(=O)N2CC(=O)O (racemic)
HT-22 [1]
  Activity: Non-Toxic
HT-22 [2]
  Activity: inactive

## CN(C)c1ccc(CCCC2(C)C(=O)Nc3ccc(O)cc32)cc1 (racemic)
HT-22 [1]
  Activity: Non-Toxic
HT-22 [3]
  IC50: 1.9 µM
HT-22 [2]
  Activity: >100%
HT-22 [6]
  Activity: Non-Toxic
HT-22 [7]
  Activity: Active

## CN(CCCCCC1C(=O)Nc2ccccc21)c1ccccc1 (racemic)
HT-22 [1]
  Activity: Non-Toxic
HT-22 [2]
  Activity: Active

## CCN(CC)c1ccc(CCCC2C(=O)Nc3ccccc32)cc1 (racemic)
HT-22 [1]
  Activity: Non-Toxic
HT-22 [2]
  Activity: >100%
HT-22 [6]
  Activity: Non-Toxic

## CN(C)c1ccc(CCCC2(C)C(=O)Nc3ccccc32)cc1 (racemic)
HT-22 [1]
  Activity: Non-Toxic
HT-22 [2]
  Activity: >100%
HT-22 [6]
  Activity: Non-Toxic

## CN(C)c1ccc(CCC2C(=O)Nc3ccccc32)cc1 (racemic)
HT-22 [1]
  Activity: Non-Toxic
HT-22 [8]
  Activity: Active
HT-22 [9]
  Activity: inactive

## CN(C)c1ccc(C(C)(C)CC2C(=O)Nc3ccccc32)cc1 (racemic)
HT-22 [1]
  Activity: Non-Toxic

## CN(C)c1ccc(CCCC2C(=O)N(C)c3ccccc32)cc1 (racemic)
HT-22 [1]
  Activity: Non-Toxic
HT-22 [2]
  Activity: >100%
HT-22 [6]
  Activity: Non-Toxic

## CN(C)c1ccc(C(=O)NCCC2C(=O)Nc3ccccc32)cc1 (racemic)
HT-22 [1]
  Activity: Non-Toxic
HT-22 [2]
  Activity: inactive

## CN(C)c1cccc(CCCC2C(=O)Nc3ccccc32)c1 (racemic)
HT-22 [1]
  Activity: Non-Toxic
HT-22 [2]
  Activity: >100%
HT-22 [6]
  Activity: Non-Toxic

## CN(C)c1ccc(CCCC2(C)C(=O)Nc3ccc(F)cc32)cc1 (racemic)
HT-22 [1]
  Activity: Non-Toxic
HT-22 [10]
  Activity: Active
HT-22 [3]
  IC50: 1.2 µM
HT-22 [2]
  Activity: >100%
HT-22 [6]
  Activity: Non-Toxic

## COc1ccc2c(c1)C(C)(CCCc1ccc(N(C)C)cc1)C(=O)N2 (racemic) [listing 2 of 2 here]
HT-22 [2]
  Activity: Active

## COc1ccc2c(c1)C(C)(CCCc1ccc(N(C)C)cc1)C(=O)N2 (stereo in doubt; 8a)
HT-22 [2]
  Activity: Active

## COc1ccc2c(c1)C(C)(CCCc1ccc(N(C)C)cc1)C(=O)N2 (stereo in doubt; 8b)
HT-22 [2]
  Activity: Active

## O=C1O[C@H]([C@@H](O)CO)C(O)=C1O [ASCORBIC ACID]
HT-22 [9]
  Activity: 50%
